In ChEMBL document CHEMBL4422659, “Discovery of novel 4-phenyl-2-(pyrrolidinyl)nicotinamide derivatives as potent Nav1.1 activators” (Bioorg Med Chem Lett, 2019):

What was measured:
[1] = molecular target: Sodium channel protein type 1 subunit alpha (Homo sapiens) (UniProt P35498); assay: Activation of human Nav1.1 expressed in T-Rex-CHO cells assessed as change in decay time constant of channel currents at 3 uM at holding potential of -120 mV by automated patch-clamp electrophysiology assay relative to control; format: cell-based
Outline: (§1)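 Human Nav1.1 stably expressed in CHO cells; inactivation current decay time constant (tau) measured on IonWorks automated patch platform; tau given as % of control; mean of N=5 unless noted, standard deviation reported.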

[2] = molecular target: Sodium channel protein type 1 subunit alpha (Homo sapiens) (UniProt P35498); assay: Activation of human Nav1.1 expressed in T-Rex-CHO cells assessed as change in decay time constant of channel currents at 10 uM at holding potential of -120 mV by automated patch-clamp electrophysiology assay relative to control; format: cell-based; outline: as §1
[3] = molecular target: Sodium channel protein type 1 subunit alpha (Homo sapiens) (UniProt P35498); assay: Activation of human Nav1.1 expressed in T-Rex-CHO cells assessed as change in decay time constant of channel currents at 1 uM by Q-patch assay relative to control; format: cell-based
Outline: (§2)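 Human Nav1.1 in CHO cells, Q-patch automated patch clamp; current decay time constant (tau) and top current ratio expressed as % of control; mean of N=4 unless noted, standard deviation reported.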

[4] = molecular target: Sodium channel protein type 1 subunit alpha (Homo sapiens) (UniProt P35498); assay: Activation of human Nav1.1 expressed in T-Rex-CHO cells assessed as change in decay time constant of channel currents at 0.3 uM by Q-patch assay relative to control; format: cell-based; outline: as §2
[5] = molecular target: Sodium channel protein type 1 subunit alpha (Homo sapiens) (UniProt P35498); assay: Activation of human Nav1.1 expressed in T-Rex-CHO cells assessed as change in decay time constant of channel currents at 1 uM at holding potential of -120 mV by automated patch-clamp electrophysiology assay relative to control; format: cell-based; outline: as §1
[6] = molecular target: Sodium channel protein type 1 subunit alpha (Homo sapiens) (UniProt P35498); assay: Activation of human Nav1.1 expressed in T-Rex-CHO cells assessed as change in decay time constant of channel currents at 0.3 uM at holding potential of -120 mV by automated patch-clamp electrophysiology assay relative to control; format: cell-based; outline: as §1
[7] = molecular target: Sodium channel protein type 1 subunit alpha (Homo sapiens) (UniProt P35498); assay: Activation of human Nav1.1 expressed in T-Rex-CHO cells assessed as change in decay time constant of channel currents at 0.03 uM by Q-patch assay relative to control; format: cell-based; outline: as §2
[8] = molecular target: Sodium channel protein type 1 subunit alpha (Homo sapiens) (UniProt P35498); assay: Activation of human Nav1.1 expressed in T-Rex-CHO cells assessed as change in decay time constant of channel currents at 0.1 uM by Q-patch assay relative to control; format: cell-based; outline: as §2
[9] = molecular target: Sodium channel protein type 1 subunit alpha (Homo sapiens) (UniProt P35498); assay: Activation of human Nav1.1 expressed in T-Rex-CHO cells assessed as change in top peak current at 1 uM by Q-patch assay relative to control; format: cell-based; outline: as §2
human MDR1 = assay: Efflux ratio of permeability across pig LLC-PK1 cells expressing human MDR1 at 1 uM after 1 hr by LC-MS/MS analysis; format: ADME, cell-based, Sus scrofa
Outline: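 Efflux ratio measured in LLC-PK1 cells over-expressing human MDR1, substrate at 1 μM.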

[10] = Drug uptake in mouse plasma at 30 mg/kg, ip measured at 1 hr by LC-MS/MS analysis; format: ADME, organism-based
Outline: (§3)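 Mice dosed 30 mg/kg intraperitoneally; plasma and brain levels measured 1 h post-dose; brain/plasma ratio computed from total concentrations in brain and plasma.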

[11] = Drug uptake in mouse brain at 30 mg/kg, ip measured at 1 hr by LC-MS/MS analysis; format: ADME, organism-based; conditions: read-out: Drug uptake; outline: as §3
[12] = Ratio of drug level in brain to plasma in mouse at 30 mg/kg, ip measured at 1 hr by LC-MS/MS analysis; format: ADME, organism-based; conditions: brain and plasma; outline: as §3
[13] = Fraction unbound in mouse brain at 30 mg/kg, ip measured at 1 hr by LC-MS/MS analysis; format: ADME, organism-based
Outline: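 Brain protein binding ratio determined for brain exposure study in mice given 30 mg/kg i.p., sampled at 1 h.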

[14] = Free drug level in mouse brain at 30 mg/kg, ip measured at 1 hr by LC-MS/MS analysis; format: ADME, organism-based; conditions: in vivo
Outline: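 Free brain concentration derived from total brain level 1 h after 30 mg/kg i.p. in mice and the brain protein binding ratio.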

[15] = molecular target: Sodium channel protein type 2 subunit alpha (Homo sapiens) (UniProt Q99250); assay: Activation of human Nav1.2 expressed in T-Rex-CHO cells assessed as change in decay time constant of channel currents at 1 uM at holding potential of -120 mV by automated patch-clamp electrophysiology assay relative to control; format: cell-based
[16] = molecular target: Sodium channel protein type 3 subunit alpha (Homo sapiens) (UniProt Q9NY46); assay: Activation of human Nav1.3 expressed in CHO cells assessed as change in decay time constant of channel currents at 1 uM at holding potential of -120 mV by automated patch-clamp electrophysiology assay relative to control; format: cell-based
[17] = molecular target: T1, Sodium channel protein type 5 subunit alpha (Homo sapiens, UniProt Q14524); assay: Activation of human Nav1.5 expressed in T-Rex-CHO cells assessed as change in decay time constant of channel currents at 1 uM at holding potential of -120 mV by automated patch-clamp electrophysiology assay relative to control; format: cell-based
T1 sequence (Q14524 whole entry): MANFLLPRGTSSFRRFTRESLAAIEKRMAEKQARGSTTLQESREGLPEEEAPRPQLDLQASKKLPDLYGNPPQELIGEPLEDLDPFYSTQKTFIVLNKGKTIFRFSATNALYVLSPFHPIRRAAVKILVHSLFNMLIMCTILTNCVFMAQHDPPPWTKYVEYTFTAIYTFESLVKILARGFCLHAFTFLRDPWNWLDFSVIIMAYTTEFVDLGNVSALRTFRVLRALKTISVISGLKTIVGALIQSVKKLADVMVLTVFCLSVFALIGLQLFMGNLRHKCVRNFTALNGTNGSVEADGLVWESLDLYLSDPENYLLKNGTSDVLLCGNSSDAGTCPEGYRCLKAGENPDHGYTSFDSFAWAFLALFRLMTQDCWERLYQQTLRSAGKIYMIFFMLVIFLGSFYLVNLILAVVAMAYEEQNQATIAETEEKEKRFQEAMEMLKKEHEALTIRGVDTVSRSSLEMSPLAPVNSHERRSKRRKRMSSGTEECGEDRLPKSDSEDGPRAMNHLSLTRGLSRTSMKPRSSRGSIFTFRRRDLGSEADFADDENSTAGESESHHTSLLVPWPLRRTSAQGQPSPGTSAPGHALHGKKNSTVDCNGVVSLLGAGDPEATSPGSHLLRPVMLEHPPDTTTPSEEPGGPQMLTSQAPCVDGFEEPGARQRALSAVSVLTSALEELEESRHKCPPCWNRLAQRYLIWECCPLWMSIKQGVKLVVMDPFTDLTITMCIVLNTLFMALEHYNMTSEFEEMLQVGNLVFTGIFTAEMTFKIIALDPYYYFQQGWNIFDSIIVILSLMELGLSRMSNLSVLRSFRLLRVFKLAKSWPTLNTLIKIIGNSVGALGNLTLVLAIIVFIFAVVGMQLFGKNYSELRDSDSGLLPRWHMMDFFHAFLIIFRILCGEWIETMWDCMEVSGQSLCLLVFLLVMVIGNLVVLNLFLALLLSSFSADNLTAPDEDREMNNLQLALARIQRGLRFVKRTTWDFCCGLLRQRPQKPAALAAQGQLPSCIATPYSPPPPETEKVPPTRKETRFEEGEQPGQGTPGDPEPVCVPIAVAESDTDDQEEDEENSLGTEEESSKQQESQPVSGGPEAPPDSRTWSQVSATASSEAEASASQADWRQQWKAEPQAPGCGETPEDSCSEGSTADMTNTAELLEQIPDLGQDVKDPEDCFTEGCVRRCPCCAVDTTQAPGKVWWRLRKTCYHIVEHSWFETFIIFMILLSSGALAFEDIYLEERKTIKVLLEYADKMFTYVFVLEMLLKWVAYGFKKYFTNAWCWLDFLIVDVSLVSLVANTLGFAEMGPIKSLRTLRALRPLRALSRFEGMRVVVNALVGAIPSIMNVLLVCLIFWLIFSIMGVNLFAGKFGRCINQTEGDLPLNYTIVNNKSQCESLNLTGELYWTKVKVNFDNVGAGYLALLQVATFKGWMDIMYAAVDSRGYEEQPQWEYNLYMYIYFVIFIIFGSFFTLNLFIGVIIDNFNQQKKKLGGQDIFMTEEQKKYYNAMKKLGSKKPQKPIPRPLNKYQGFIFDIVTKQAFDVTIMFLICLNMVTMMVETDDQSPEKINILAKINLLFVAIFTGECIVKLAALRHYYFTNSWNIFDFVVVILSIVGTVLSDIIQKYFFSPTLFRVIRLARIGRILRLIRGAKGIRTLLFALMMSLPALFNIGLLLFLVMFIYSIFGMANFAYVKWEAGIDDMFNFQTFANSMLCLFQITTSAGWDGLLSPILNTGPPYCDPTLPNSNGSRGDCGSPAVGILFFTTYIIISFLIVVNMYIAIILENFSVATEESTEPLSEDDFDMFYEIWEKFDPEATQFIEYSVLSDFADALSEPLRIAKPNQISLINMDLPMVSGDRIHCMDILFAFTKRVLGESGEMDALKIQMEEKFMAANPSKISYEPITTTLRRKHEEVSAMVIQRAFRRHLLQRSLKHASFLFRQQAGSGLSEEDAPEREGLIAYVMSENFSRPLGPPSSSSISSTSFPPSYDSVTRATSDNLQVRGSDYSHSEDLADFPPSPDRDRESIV

[18] = molecular target: Sodium channel protein type 8 subunit alpha (Homo sapiens) (UniProt Q9UQD0); assay: Activation of human Nav1.6 expressed in T-Rex-CHO cells assessed as change in decay time constant of channel currents at 1 uM at holding potential of -120 mV by automated patch-clamp electrophysiology assay relative to control; format: cell-based
Sequence of Sodium channel protein type 8 subunit alpha (Homo sapiens) (Q9UQD0 whole entry, looked up): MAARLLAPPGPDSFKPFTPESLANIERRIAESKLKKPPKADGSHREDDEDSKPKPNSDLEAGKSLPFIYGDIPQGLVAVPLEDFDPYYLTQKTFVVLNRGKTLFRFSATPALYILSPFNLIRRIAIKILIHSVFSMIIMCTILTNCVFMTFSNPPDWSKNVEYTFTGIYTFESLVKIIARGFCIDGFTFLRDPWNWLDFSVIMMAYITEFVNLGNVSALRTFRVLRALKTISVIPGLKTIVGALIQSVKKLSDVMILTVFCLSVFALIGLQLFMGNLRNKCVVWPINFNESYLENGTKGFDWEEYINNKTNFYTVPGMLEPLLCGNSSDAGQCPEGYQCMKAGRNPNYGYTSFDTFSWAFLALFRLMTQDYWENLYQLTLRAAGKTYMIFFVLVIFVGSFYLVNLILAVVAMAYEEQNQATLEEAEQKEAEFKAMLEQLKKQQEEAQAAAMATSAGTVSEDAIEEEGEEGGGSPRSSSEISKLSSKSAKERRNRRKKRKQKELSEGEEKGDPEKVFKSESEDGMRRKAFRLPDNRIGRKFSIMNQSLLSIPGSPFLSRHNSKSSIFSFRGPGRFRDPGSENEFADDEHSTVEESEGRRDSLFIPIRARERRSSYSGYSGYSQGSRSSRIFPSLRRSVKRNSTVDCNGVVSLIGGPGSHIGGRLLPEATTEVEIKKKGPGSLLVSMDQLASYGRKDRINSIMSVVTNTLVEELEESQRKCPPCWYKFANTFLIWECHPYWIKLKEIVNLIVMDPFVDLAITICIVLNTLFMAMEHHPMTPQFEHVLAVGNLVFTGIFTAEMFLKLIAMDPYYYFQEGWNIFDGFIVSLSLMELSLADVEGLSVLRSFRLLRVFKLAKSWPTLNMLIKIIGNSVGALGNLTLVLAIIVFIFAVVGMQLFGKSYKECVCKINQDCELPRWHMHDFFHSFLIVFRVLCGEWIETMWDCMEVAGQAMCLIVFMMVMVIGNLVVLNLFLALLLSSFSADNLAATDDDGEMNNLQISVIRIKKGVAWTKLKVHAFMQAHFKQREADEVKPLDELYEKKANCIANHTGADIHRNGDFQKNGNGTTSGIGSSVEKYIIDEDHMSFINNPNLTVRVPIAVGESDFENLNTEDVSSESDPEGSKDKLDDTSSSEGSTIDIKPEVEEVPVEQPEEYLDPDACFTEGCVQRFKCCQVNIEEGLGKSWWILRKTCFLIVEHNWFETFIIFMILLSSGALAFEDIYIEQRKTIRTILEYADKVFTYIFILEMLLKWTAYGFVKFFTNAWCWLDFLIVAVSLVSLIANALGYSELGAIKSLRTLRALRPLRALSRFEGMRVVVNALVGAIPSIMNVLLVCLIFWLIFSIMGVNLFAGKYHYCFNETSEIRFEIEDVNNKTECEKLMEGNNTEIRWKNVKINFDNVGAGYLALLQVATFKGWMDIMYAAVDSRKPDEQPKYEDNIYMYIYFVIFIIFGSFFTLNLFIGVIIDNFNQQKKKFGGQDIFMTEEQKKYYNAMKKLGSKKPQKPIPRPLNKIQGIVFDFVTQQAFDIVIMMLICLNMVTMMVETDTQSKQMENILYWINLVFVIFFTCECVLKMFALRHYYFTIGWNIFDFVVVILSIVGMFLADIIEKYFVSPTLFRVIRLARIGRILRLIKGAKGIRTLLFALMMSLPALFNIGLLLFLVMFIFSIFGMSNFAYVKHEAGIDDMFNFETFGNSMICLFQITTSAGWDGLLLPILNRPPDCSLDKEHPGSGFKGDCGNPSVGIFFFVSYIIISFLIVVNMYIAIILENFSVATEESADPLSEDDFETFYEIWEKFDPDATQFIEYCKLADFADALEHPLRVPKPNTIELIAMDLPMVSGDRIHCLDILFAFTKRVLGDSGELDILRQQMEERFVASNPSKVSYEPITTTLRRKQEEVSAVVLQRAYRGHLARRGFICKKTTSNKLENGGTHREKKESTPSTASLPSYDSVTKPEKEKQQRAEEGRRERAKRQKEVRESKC

[19] = molecular target: Sodium channel protein type 2 subunit alpha (Homo sapiens) (UniProt Q99250); assay: Activation of human Nav1.2 expressed in T-Rex-CHO cells assessed as change in peak current at 1 uM by Q-patch assay relative to control; format: cell-based
[20] = molecular target: Sodium channel protein type 3 subunit alpha (Homo sapiens) (UniProt Q9NY46); assay: Activation of human Nav1.3 expressed in CHO cells assessed as change in peak current at 1 uM by Q-patch assay relative to control; format: cell-based
[21] = molecular target: T1, Sodium channel protein type 5 subunit alpha; assay: Activation of human Nav1.5 expressed in T-Rex-CHO cells assessed as change in peak current at 1 uM by Q-patch assay relative to control; format: cell-based
[22] = molecular target: Sodium channel protein type 8 subunit alpha (Homo sapiens) (UniProt Q9UQD0); assay: Activation of human Nav1.6 expressed in T-Rex-CHO cells assessed as change in peak current at 1 uM by Q-patch assay relative to control; format: cell-based

Row | Activity [1] [%] | Activity [2] [%] | Activity [3] [%] | Activity [4] [%] | Activity [5] [%] | SMILES | other results
1 | 111 | 90 |  |  |  | CC(C)c1ccc(NC(=O)c2c(-c3ccc(Cl)cc3)ncnc2N2CCC2)cn1 | 
2 | 391 |  | 1400 | 711 | 135 | CC(C)c1ccc(NC(=O)c2c(-c3ccccc3F)ncnc2N2CC[C@H](F)C2)cn1 | 
3 | 257 | 342 | 682 | 170 | 107 | CC(C)c1ccc(NC(=O)c2c(-c3ccc(Cl)cc3)ncnc2N2CC[C@H](F)C2)cn1 | 
4 | 99 | 110 |  |  |  | CC(C)c1ccc(NC(=O)c2c(-c3ccc(Cl)cc3)cccc2N2CCOCC2)cn1 | 
5 | 714 |  | 1900 | 853 | 260 | CC(C)c1ccc(NC(=O)c2c(-c3cc(F)ccc3F)ncnc2N2CC[C@H](F)C2)cn1 | Activity [6]: 135%; Activity [7]: 124%; Activity [8]: 193%
6 |  |  | 1900 |  | 492 | CC(C)c1ccc(NC(=O)c2c(-c3cc(F)ccc3F)ccnc2N2CC[C@H](F)C2)cn1 | Activity [9]: 144%; Activity [6]: 176%; Activity [7]: 255%; Activity [8]: 1200%; efflux ratio at 1 h, 1 µM (human MDR1): 1; concentration at 1 h [10]: 968 ng/mL; concentration at 1 h [11]: 193 ng/g; Kp at 1 h [12]: 0.2; fraction unbound at 1 h [13]: 0.029; Drug uptake(free) [14]: 13 nM; Activity [15]: 106%; Activity [16]: 826%; Activity [17]: 108%; Activity [18]: 102%; Activity [19]: 94%; Activity [20]: 129%; Activity [21]: 94%; Activity [22]: 100%
7 | 302 |  | 332 | 255 | 102 | CC(C)c1ccc(NC(=O)c2c(-c3ccccc3)ncnc2N2CC[C@H](F)C2)cn1 | 
8 | 197 |  |  |  | 93 | CC(C)c1ccc(NC(=O)c2c(-c3ccc(F)cc3)ncnc2N2CC[C@H](F)C2)cn1 | 
9 |  |  |  |  | 124 | CC(C)c1ccc(NC(=O)c2c(-c3cc(F)ccc3F)cncc2N2CC[C@H](F)C2)cn1 | Activity [6]: 92%
10 | 110 | 105 |  |  |  | CC(C)c1ccc(NC(=O)c2c(-c3ccc(Cl)cc3)ncnc2N2CCCCC2)cn1 | 
11 | 115 |  |  |  | 80 | CC(C)c1ccc(NC(=O)c2c(-c3ccoc3)ncnc2N2CC[C@H](F)C2)cn1 | 
12 | 184 | 131 |  |  |  | CC(C)c1ccc(NC(=O)c2c(-c3ccc(Cl)cc3)ncnc2N2CCC(F)(F)C2)cn1 | 
